Reference: ChEMBL document CHEMBL5537190, “Development of Potent and Selective Monoacylglycerol Lipase Inhibitors. SARs, Structural Analysis, and Biological Characterization” (J Med Chem, 2024)
Active and inactive are the calls of the source. The rule behind the calls is not given here.

Tests used:
[1] = target: T1, Monoglyceride lipase (Mus musculus) (UniProt O35678); assay: In-vivo inhibition of ip dosed mouse MAGL assessed as increase in 2-Ag level measured after 1 hr by LC-MS/MS analysis; assay type: functional, organism-based; details: dose 0.2-20 mg/kg
T1 sequence (whole entry): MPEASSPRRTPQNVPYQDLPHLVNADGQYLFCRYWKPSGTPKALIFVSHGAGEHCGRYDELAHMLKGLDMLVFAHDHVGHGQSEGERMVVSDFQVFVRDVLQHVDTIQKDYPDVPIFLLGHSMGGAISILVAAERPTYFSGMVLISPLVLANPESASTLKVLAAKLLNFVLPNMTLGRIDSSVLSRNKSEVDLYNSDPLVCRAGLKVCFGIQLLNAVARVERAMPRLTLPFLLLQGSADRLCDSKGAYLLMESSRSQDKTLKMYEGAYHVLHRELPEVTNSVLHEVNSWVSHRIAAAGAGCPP
In short: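 Adult male mice dosed i.p. at 0.2, 1, 5 or 20 mg/kg (n = 3/group), vehicle DMSO or PEG/Tween (4:1). Killed at 1 h; brains halved and frozen. One half for 2-AG by LC-MS, the other for MAGL assay on homogenate. t-test against vehicle; two-way ANOVA with Bonferroni post-test.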

[2] = target: T2, Lysophosphatidylserine lipase ABHD12 (Mus musculus) (UniProt Q99LR1); assay: Binding affinity to mouse brain ABHD12 at 0.1 to 1 uM incubated for 30 mins in presence of g MB064 by ABPP assay; assay type: tissue-based; details: dose 0.1-1 µM
T2 sequence (whole entry): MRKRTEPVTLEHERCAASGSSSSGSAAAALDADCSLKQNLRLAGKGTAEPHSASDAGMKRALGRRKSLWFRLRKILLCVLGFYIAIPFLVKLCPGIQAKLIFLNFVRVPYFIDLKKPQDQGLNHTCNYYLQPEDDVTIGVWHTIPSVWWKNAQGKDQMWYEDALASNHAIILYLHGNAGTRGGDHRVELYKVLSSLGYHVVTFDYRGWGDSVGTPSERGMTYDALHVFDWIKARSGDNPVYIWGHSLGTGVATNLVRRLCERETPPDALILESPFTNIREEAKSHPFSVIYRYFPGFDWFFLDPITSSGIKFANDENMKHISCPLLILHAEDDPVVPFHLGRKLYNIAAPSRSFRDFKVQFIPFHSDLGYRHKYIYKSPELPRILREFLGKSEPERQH
In short: (§1)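 Male C57Bl/6J mouse brain (27 weeks) homogenised; membrane and cytosol fractions separated and diluted to 2.0 mg/mL. Samples incubated with compound (0.1 or 1 µM final) or 2.5% DMSO for 30 min at RT. Probes MB064 and FP-Bodipy (100 nM each) added for 10 min. SDS-PAGE with in-gel fluorescence; Coomassie staining as loading control.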

[3] = target: Acyl-protein thioesterase 2 (Mus musculus) (UniProt Q9WTL7); assay: Binding affinity to mouse brain LYPLA2 at 0.1 to 1 uM incubated for 30 mins in presence of MB064 by ABPP assay; assay type: tissue-based; details: dose 0.1-1 µM; in short: as §1
Sequence of Acyl-protein thioesterase 2 (Mus musculus) (Q9WTL7 whole entry): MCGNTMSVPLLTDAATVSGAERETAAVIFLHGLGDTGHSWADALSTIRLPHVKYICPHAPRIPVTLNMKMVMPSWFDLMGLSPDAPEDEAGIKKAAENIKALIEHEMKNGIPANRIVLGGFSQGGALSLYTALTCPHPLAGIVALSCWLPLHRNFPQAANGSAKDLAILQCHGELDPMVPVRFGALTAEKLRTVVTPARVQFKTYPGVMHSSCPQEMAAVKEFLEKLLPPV

[4] = target: T3, Monoacylglycerol lipase ABHD6 (Mus musculus) (UniProt Q8R2Y0); assay: Binding affinity to mouse brain ABHD6 at 0.1 to 1 uM incubated for 30 mins in presence of MB064 by ABPP assay; assay type: tissue-based; details: dose 0.1-1 µM; in short: as §1
T3 sequence (whole entry): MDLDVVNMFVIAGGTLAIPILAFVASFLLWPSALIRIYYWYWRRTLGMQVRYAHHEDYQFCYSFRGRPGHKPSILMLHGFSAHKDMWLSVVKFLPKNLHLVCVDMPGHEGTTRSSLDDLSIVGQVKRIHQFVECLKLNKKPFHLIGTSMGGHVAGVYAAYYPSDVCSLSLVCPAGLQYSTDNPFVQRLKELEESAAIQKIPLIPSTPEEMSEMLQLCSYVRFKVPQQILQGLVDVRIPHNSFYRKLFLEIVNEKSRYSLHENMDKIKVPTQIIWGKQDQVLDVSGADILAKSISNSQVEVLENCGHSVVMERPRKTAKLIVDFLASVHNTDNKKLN

[5] = target: T1, Monoglyceride lipase (Mus musculus); assay: In-vivo inhibition of MAGL activity in brain of mouse at 5 mg/kg, ip measured after 1 hrs by LC-MS analysis; assay type: functional, organism-based
In short: (§2)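 Adult male mice received 5 mg/kg i.p. (n = 3/group), DMSO vehicle. Killed at 1 h. Half-brains used for lipid analysis by LC-MS; the other half homogenised for MAGL activity assay. Compared with vehicle by two-tailed t-test.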

[6] = target: T4, Monoglyceride lipase (Rattus norvegicus) (UniProt Q8R431); assay: Irreversible inhibition of rat MAGL expressed in human HeLa cells incubated for 60 mins; assay type: cell-based
T4 sequence (whole entry): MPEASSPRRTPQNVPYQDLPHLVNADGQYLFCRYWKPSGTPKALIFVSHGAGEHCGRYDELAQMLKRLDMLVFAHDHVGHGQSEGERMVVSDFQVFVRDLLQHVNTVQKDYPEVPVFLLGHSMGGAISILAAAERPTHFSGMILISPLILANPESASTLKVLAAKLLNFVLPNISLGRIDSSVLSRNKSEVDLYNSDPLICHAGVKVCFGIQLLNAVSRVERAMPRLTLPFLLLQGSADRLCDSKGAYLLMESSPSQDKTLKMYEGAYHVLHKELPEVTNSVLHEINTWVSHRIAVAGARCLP
In short: (§3)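 Homogenates of HeLa cells overexpressing wild-type rat MAGL, in 50 mM Tris-HCl pH 8.0 with 0.5 mg/mL fatty-acid-free BSA, 37 °C; 2-OG substrate 10 µM final, oleic acid by LC/MS. Time course: preincubation for varied times, then 30 min with substrate. Dilution: enzyme concentrated 100-fold, preincubated 20 min with 10× IC50-equivalent compound or 1% DMSO, diluted 100-fold into substrate buffer, product followed over 60 min (n = 3).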

[7] = target: Cannabinoid receptor 1 (Homo sapiens) (UniProt P21554); assay: Agonist activity at CB1 receptor (unknown origin) at 10 uM; assay type: functional
Sequence of Cannabinoid receptor 1 (Homo sapiens) (P21554 whole entry): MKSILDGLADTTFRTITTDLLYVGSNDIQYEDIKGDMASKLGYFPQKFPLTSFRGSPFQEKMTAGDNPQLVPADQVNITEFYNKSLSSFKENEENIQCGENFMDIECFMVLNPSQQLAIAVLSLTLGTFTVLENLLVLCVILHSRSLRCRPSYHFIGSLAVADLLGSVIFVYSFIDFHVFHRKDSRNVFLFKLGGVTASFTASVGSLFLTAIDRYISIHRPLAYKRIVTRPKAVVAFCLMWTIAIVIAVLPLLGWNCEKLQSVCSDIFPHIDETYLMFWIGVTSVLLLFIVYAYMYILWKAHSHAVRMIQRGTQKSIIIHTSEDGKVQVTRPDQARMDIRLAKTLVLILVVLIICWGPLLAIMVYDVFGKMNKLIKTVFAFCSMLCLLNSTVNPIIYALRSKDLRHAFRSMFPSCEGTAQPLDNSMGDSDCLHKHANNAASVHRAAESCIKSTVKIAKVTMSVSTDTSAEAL

[8] = target: T1, Monoglyceride lipase (Mus musculus); assay: In-vivo inhibition of mouse MAGL assessed as effect on OEA level in brain at 5 mg/kg, ip measured after 1 hr by LC-MS/MS analysis; assay type: functional, organism-based; in short: as §2
[9] = target: T1, Monoglyceride lipase (Mus musculus); assay: In-vivo inhibition of mouse MAGL assessed as effect on stearic level in brain at 5 mg/kg, ip measured after 1 hr by LC-MS/MS analysis; assay type: functional, organism-based; in short: as §2
[10] = target: T1, Monoglyceride lipase (Mus musculus); assay: In-vivo inhibition of mouse MAGL assessed as effect on palmitic level in brain at 5 mg/kg, ip measured after 1 hr by LC-MS/MS analysis; assay type: functional, organism-based; in short: as §2
[11] = target: Kappa-type opioid receptor (Homo sapiens) (UniProt P41145); assay: Agonist activity at human KOP at 10 uM relative to control; assay type: functional; details: filed as agonist
Sequence of Kappa-type opioid receptor (Homo sapiens) (P41145 whole entry): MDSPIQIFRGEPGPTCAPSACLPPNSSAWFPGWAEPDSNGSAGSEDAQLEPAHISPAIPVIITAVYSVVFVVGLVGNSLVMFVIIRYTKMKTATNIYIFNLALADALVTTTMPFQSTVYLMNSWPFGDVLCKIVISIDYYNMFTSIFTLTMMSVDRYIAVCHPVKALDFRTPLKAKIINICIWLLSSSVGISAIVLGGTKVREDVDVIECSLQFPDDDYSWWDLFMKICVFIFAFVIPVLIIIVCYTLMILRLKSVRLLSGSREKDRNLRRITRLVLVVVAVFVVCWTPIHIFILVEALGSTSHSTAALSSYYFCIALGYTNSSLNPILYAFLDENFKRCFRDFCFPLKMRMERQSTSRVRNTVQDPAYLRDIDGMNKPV

[12] = target: T1, Monoglyceride lipase (Mus musculus); assay: In-vivo inhibition of mouse MAGL assessed as fold increase in 2-AG content in brain at 5 mg/kg, ip measured after 1 hr by LC-MS/MS analysis; assay type: functional, organism-based; in short: as §2
[13] = target: T1, Monoglyceride lipase (Mus musculus); assay: In-vivo inhibition of mouse MAGL assessed as effect on docosahexaenoic level in brain at 5 mg/kg, ip measured after 1 hr by LC-MS/MS analysis; assay type: functional, organism-based; in short: as §2
[14] = target: T1, Monoglyceride lipase (Mus musculus); assay: In-vivo inhibition of mouse MAGL assessed as effect on AEA level in brain at 5 mg/kg, ip measured after 1 hr by LC-MS/MS analysis; assay type: functional, organism-based; in short: as §2
Cannabinoid receptor 2 = Cannabinoid receptor 2 (Homo sapiens, UniProt P34972); assay: Agonist activity at human CB2 receptor at 10 uM by TR-FRET assay; assay type: functional
Sequence of Cannabinoid receptor 2 (P34972 whole entry): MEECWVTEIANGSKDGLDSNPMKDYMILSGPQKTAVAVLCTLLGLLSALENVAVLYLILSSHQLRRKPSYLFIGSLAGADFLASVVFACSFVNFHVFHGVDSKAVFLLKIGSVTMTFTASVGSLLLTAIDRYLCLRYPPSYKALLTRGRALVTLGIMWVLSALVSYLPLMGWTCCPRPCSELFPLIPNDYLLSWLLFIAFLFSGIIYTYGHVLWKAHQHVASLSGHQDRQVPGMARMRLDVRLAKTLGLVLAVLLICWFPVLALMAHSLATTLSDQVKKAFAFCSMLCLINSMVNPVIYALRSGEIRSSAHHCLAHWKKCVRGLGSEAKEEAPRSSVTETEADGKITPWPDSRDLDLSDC

[15] = target: T4, Monoglyceride lipase (Rattus norvegicus); assay: Inhibition of wild type rat MAGL expressed in human HeLa cells; assay type: cell-based; details: time 10.0 min, TDE = time-dependent effect; in short: as §3
[16] = target: T1, Monoglyceride lipase (Mus musculus); assay: In-vivo inhibition of mouse MAGL assessed as effect on oleic level in brain at 5 mg/kg, ip measured after 1 hr by LC-MS/MS analysis; assay type: functional, organism-based; in short: as §2
[17] = target: T1, Monoglyceride lipase (Mus musculus); assay: In-vivo inhibition of mouse MAGL assessed as decrease in arachidonic acid level in brain at 5 mg/kg, ip measured after 1 hr by LC-MS/MS analysis; assay type: functional, organism-based; in short: as §2
[18] = target: T1, Monoglyceride lipase (Mus musculus); assay: In-vivo inhibition of mouse MAGL assessed as effect on PEA level in brain at 5 mg/kg, ip measured after 1 hr by LC-MS/MS analysis; assay type: functional, organism-based; in short: as §2

Structure (SMILES): O=C(Oc1ccc([N+](=O)[O-])cc1)N1CCC(C(O)(c2ccc3c(c2)OCO3)c2ccc3c(c2)OCO3)CC1
- inhibition [1]: Dose-Dependent Effect

Structure (SMILES): O=C1[C@H](c2ccc(F)cc2)[C@@H](c2ccc3c(c2)OCO3)N1C1CCN(C(=O)n2nnc3ccccc32)CC1
- Activity [2]: Active
- Activity [3]: Active
- Activity [4]: Active

Structure (SMILES): O=C1[C@H](c2ccc(F)cc2)[C@@H](c2ccc3c(c2)OCO3)N1C1CCN(C(=O)n2nnc3ccccc32)CC1 (racemic)
- Activity [2]: Active
- Activity [3]: Active
- inhibition [5]: 50%
- inhibition [6]: Active
- Activity [7]: inactive
- inhibition [8]: Dose-Dependent Effect
- Activity [4]: Active
- inhibition [9]: Active
- inhibition [10]: Active
- Activity [11]: 73%
- fold change (FC) [12]: > 40
- inhibition [13]: Active
- inhibition [14]: Dose-Dependent Effect
- inhibition [1]: Dose-Dependent Effect
- Activity (Cannabinoid receptor 2): inactive
- inhibition [15]: Tde
- inhibition [16]: Active
- inhibition [17]: Active
- inhibition [18]: Dose-Dependent Effect
